pIC50: −log10 of the molar value. “Also recorded” adds a separate entry of the source. Like-named read-outs stand apart in the source and are kept apart here.

The test system of assay [1] is UM cell lines (MP41, MP38, MP46). In words: Concentration-response cell viability, UM cell lines overall. The format is cell-based, human. To be noted: 72 h.
A further assay has as its system MP41 and MP38 cells. The assay is described as follows: HDAC3 / HDAC8 inhibitor concentration-response testing. The format is cell-based, human. Particulars: alone or in combination. In a few lines:
(§1)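 Cells treated 72 h with a 10-point 1:3 dilution series from nominal 10 μM top (one compound started at 300 nM), n = 4. Viability read by CellTiter-Glo ATP luminescence and normalized to 0.1% DMSO controls. IC50 and % viability derived by four-parameter log(inhibitor) vs. response fit with variable slope.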

The test system of a further assay is WS1 fibroblast cell line. The assay is described as follows: Viability assay on non-cancerous fibroblasts. The assay is classed as cell-based. To be noted: for pIC50: Fibroblast, read-out: fibroblast IC50; for fold higher IC50 / lower toxicity for non-cancerous cells than for UM cells: WS1 fibroblast IC50 vs UM IC50. In a few lines:
as §1

The test system of assay [2] is UM cell lines, including UMM66 cells. The assay is described as follows: Romidepsin from two sources in UM cell lines including UMM66. The format is cell-based. Particulars: Homo sapiens, read-out: IC50 in all UM cell lines including UMM66.
Another assay deals with UM cells. In words: Synergy testing of romidepsin and quisinostat with other hit compounds. Particulars: plus EC20 of other candidate compound. The format is cell-based, human.
For assay [3], the system named is MP41 metastatic UM xenograft. In words: Metastatic UM xenograft mouse model. The assay is classed as in vivo, NSG mice. Particulars: for survival in comparison with the vehicle group: log-rank test, p > 0.10. In short, it runs like this:
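Female NSG mice, 16 weeks old, given 1 × 10^5 FACS-sorted RFP-luciferase-transduced MP41 cells via tail vein; n = 10 per group, randomized. From day 7, test compound dosed at 2 mg/kg IP weekly. Weekly IVIS imaging 10 min after 150 mg/kg IP d-luciferin. Endpoint was >20% weight loss or health decline; organs imaged ex vivo; survival compared by log-rank.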

Assay [4] concerns MP41 cells extracted from mouse liver metastases. The assay is described as follows: Ex vivo resistance testing of UM cells from mouse liver metastases. Particulars: relative to cells from vehicle group. The format is cell-based, human. In short, it runs like this:
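Liver tissue from treated and vehicle mice minced and digested overnight at 4°C in D-MEM with 400 U/mL type IV collagenase and 0.5 μg/mL amphotericin B. Cells grown in UM medium, confirmed as MP41 by RFP fluorescence, then given 10-point 1:3 dilution series for 72 h. Viability read by CellTiter-Glo ATP luminescence relative to 0.1% DMSO.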

Setting [5] is: Homo sapiens, read-out: UM IC50, UM cell lines, 72 h.
Where [6] appears, read: read-out: UM IC50, UM cell lines.

Usually pIC50 stands for the negative decadic logarithm of the IC50, by convention in mol/L. On to `Nc1ccn([C@@H]2O[C@H](CO)[C@@H](O)C2(F)F)c(=O)n1` [Gemcitabine], for which, in assay [1] (setting [5]), the pIC50 is roughly 6.31.

Turning to `COc1ccc(Cn2ccc3ccc(C(=O)NO)cc32)cc1` [PCI-34051], in the assay with MP41 and MP38 cells, the “potency of HDAC3 / HDAC8 inhibitor” value was “neither was potent”.

Regarding `CC(C)C[C@H](NC(=O)[C@H](Cc1ccccc1)NC(=O)c1cnccn1)B(O)O` [Velcade], the negative logarithm of the IC50 (pIC50) in assay [1] (setting [5]) is roughly 8.12; in assay [1] (setting [6]), roughly 8.10; with WS1 fibroblast cell line, roughly 7.24.

Take `COc1cc([C@@H]2c3cc4c(cc3[C@H](O)[C@H]3COC(=O)[C@H]23)OCO4)cc(OC)c1OC` [Podofilox]: the pIC50 in assay [1] (setting [5]) was roughly 8.03.

As to `CC[C@@]1(O)C(=O)OCc2c1cc1n(c2=O)Cc2cc3ccccc3nc2-1` [(S)-(+)-Camptothecin], the negative logarithm of the IC50 (pIC50) in assay [1] (Homo sapiens, read-out: UM IC50) is roughly 6.48.

Take `COc1ccc(-c2nc(N3CCOCC3)c3sc(CN(C)c4ncc(C(=O)NO)cn4)cc3n2)cn1` [Fimepinostat]: the pIC50 in assay [1] (setting [5]) is roughly 7.96. Further, in the assay with WS1 fibroblast cell line, the negative-log IC50 (pIC50) was roughly 7.26 and the “fold higher IC50 / lower toxicity for non-cancerous cells than for UM cells” value is 4- to 5 fold.

Consider `Nc1cc(F)ccc1NC(=O)/C=C/c1cnn(C/C=C/c2ccccc2)c1` [RGFP966], for which the “potency of HDAC3 / HDAC8 inhibitor” value in the assay on MP41 and MP38 cells is given as “neither was potent”.

For `C/C=C1\NC(=O)[C@H]2CSSCC/C=C/[C@H](CC(=O)N[C@H](C(C)C)C(=O)N2)OC(=O)[C@H](C(C)C)NC1=O` [Romidepsin], the values for the pIC50 in assay [1] (setting [5]) and in assay [2] were roughly 8.46 and 8.24 to 8.62, respectively. Also, the “synergy with the other 16 compounds” value in the assay with UM cells was “did not find significant synergy”. Further, the “survival in comparison with the vehicle group” value in assay [3] is “did not significantly improve survival rates; also recorded: did not improve the survival rate”. In assay [4], the “acquired drug resistance after long-term in vivo treatment” value (“acquired drug resistance after long-term” below) is “No significant resistance was detected”.

Regarding Cucurbitacin B, the pIC50 in assay [1] (setting [6]) was roughly 7.42.

For the compound `Cn1cc(CNCC2CCN(c3ncc(C(=O)NO)cn3)CC2)c2ccccc21` [Quisinostat], the results for the pIC50 (in assay [1] (setting [5]); in the assay on WS1 fibroblast cell line) were roughly 7.85 and roughly 6.93, respectively. Moreover, in the assay on WS1 fibroblast cell line, the “fold higher IC50 / lower toxicity for non-cancerous cells than for UM cells” value is on record as “approximately 9 fold”. In the assay with UM cells, the “synergy with the other 16 compounds” value is “did not find significant synergy”. Besides, in assay [3], the “survival in comparison with the vehicle group” value was “did not significantly improve survival rates”. In assay [4], the “acquired drug resistance after long-term” value is listed as “No significant resistance was detected”.

For the compound `CCS(=O)(=O)Nc1ccc(Oc2ccc(F)cc2F)c(-c2cn(C)c(=O)c3[nH]ccc23)c1` [Mivebresib], the negative logarithm of the IC50 (pIC50) in assay [1] (setting [5]) is roughly 6.90; in the assay on WS1 fibroblast cell line it was less than 5.00. Besides, the “metastases detected in organs (ex vivo IVIS)” value in assay [3] (femur, spinal cord) is “prevented the development of detectable spinal cord and femur metastases”. Besides, in assay [4], the “acquired drug resistance after long-term” value is “No significant resistance was detected”.

Turning to `Cc1[nH]c2ccccc2c1CCNCc1ccc(/C=C/C(=O)NO)cc1` [Panobinostat], in assay [1] (setting [5]), the negative-log IC50 (pIC50) was roughly 7.59. In the assay on WS1 fibroblast cell line, the negative-log IC50 (pIC50) was roughly 6.91 and the “fold higher IC50 / lower toxicity for non-cancerous cells than for UM cells” value is listed as 4- to 5 fold.
